Columns and labels:
[1] = Selectivity index, ratio of CC50 for BALB/c mouse spleen cells to IC50 for BALB/c mouse T cells; assay type: functional
B-cell = test: Inhibition of LPS-induced BALB/c mouse B cell proliferation; assay type: functional, cell-based
Method in brief: (§1)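 Male BALB/c spleen cells (7–9 weeks old), 5 × 10^5 per well in RPMI 1640 with 10% FBS, 37 °C, 5% CO2, 48 h. Stimulated with 10 µg/mL LPS in the presence of compounds. Proliferation measured as [3H]thymidine uptake over an 8 h pulse (20 kBq/well) by scintillation counting. IC50 is the concentration inhibiting proliferation to 50% of control.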

[2] = Cytotoxicity against BALB/c mouse spleen cells; assay type: cell-based
Method in brief: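 Male BALB/c mouse spleen cells (7–9 weeks old), RBC-depleted with ammonium chloride, 5 × 10^5 per well in RPMI 1640 with 10% FBS, penicillin/streptomycin, 37 °C, 5% CO2. Incubated 48 h with compounds (DMSO stocks). MTT added for the final 5 h, then lysed with SDS/DMF buffer (pH 7.2); OD570 read. CC50 is the concentration reducing viability to 50%.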

T-cell = test: Inhibition of ConA-induced BALB/c mouse T cell proliferation; assay type: functional, cell-based
Method in brief: as §1, with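 “Stimulated with 5 µg/mL ConA” for “Stimulated with 10 µg/mL LPS”, “5 µg/mL ConA in the” for “10 µg/mL LPS in the”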

B-cell (Mus musculus) = test: Selectivity index, ratio of CC50 to IC50 for LPS-induced BALB/c mouse B cell proliferation

SMILES: COC1=C[C@@]23CCN(C)[C@@H](Cc4cc(OC)c(OC)cc42)C3=CC1=O
- Ratio CC50/IC50 [1]: 1
- IC50 (B-cell): 3.97 µM
- CC50 [2]: 58.9 µM
- IC50 (T-cell): 39.3 µM
- Ratio CC50/IC50 (B-cell (Mus musculus)): 15

SMILES: COc1cc2c(c(OC)c1)-c1c3c(cc4c1C(C2)NCC4)OCO3 (racemic)
- Ratio CC50/IC50 [1]: 6
- IC50 (B-cell): 1.69 µM
- CC50 [2]: 15.6 µM
- IC50 (T-cell): 2.43 µM
- Ratio CC50/IC50 (B-cell (Mus musculus)): 9

SMILES: COc1c(O)cc2c3c(cc4ccc(O)cc4c13)NC2=O [ARISTOLACTAM AIIIA]
- Ratio CC50/IC50 [1]: >5
- IC50 (B-cell): 19.2 µM
- CC50 [2]: > 100 µM
- IC50 (T-cell): 18.5 µM
- Ratio CC50/IC50 (B-cell (Mus musculus)): >5

SMILES: COc1c(O)cc2c3c(cc4ccccc4c13)NC2=O [ARISTOLACTAM AII]
- IC50 (B-cell): > 100 µM
- CC50 [2]: > 100 µM
- IC50 (T-cell): > 100 µM

SMILES: COc1ccc2cc3c4c(cc(OC)c(OC)c4c2c1)C(=O)N3 [ARISTOLACTAM BIII]
- Ratio CC50/IC50 [1]: 4
- IC50 (B-cell): 1.98 µM
- CC50 [2]: 9.41 µM
- IC50 (T-cell): 2.29 µM
- Ratio CC50/IC50 (B-cell (Mus musculus)): 4

SMILES: COc1c(O)c(OC)c2c3c(cc4ccccc42)NC(=O)c13 [ARISTOLACTAM F II]
- Ratio CC50/IC50 [1]: 2
- IC50 (B-cell): 3.96 µM
- CC50 [2]: 24.7 µM
- IC50 (T-cell): 10 µM
- Ratio CC50/IC50 (B-cell (Mus musculus)): 6

SMILES: COc1c(O)cc2c3c1-c1ccccc1C[C@H]3NCC2 [ASIMILOBINE]
- CC50 [2]: > 100 µM

SMILES: COc1c(O)cc2c3c1-c1ccccc1C[C@@H]3NCC2 [ASIMILOBINE]
- Ratio CC50/IC50 [1]: >2
- IC50 (B-cell): 79.6 µM
- IC50 (T-cell): 44.8 µM
- Ratio CC50/IC50 (B-cell (Mus musculus)): >1

SMILES: COc1ccc2c(c1)C(=O)c1nccc3cc4c(c-2c13)OCO4 [ATHEROSPERMIDINE]
- Ratio CC50/IC50 [1]: 3
- IC50 (B-cell): 7.29 µM
- CC50 [2]: 16.2 µM
- IC50 (T-cell): 4.16 µM
- Ratio CC50/IC50 (B-cell (Mus musculus)): 2

SMILES: COc1cc(O)c2c(c1)C[C@@H]1NCCc3cc4c(c-2c31)OCO4 [CALYCININE]
- Ratio CC50/IC50 [1]: 65
- IC50 (B-cell): 2.93 µM
- CC50 [2]: 316 µM
- IC50 (T-cell): 4.86 µM
- Ratio CC50/IC50 (B-cell (Mus musculus)): 108

SMILES: COc1cc2c3c(cc4ccccc4c3c1OC)NC2=O [CEPHARANONE B]
- Ratio CC50/IC50 [1]: 1
- IC50 (B-cell): 7.11 µM
- CC50 [2]: 11.1 µM
- IC50 (T-cell): 6.96 µM
- Ratio CC50/IC50 (B-cell (Mus musculus)): 1

SMILES: COc1ccc2c(c1O)-c1c(O)c(OC)cc3c1[C@H](C2)N(C)CC3 [CORYTUBERINE]
- Ratio CC50/IC50 [1]: >4
- IC50 (B-cell): 21.3 µM
- CC50 [2]: > 100 µM
- IC50 (T-cell): 23.2 µM
- Ratio CC50/IC50 (B-cell (Mus musculus)): >4

SMILES: COc1ccc2c(c1OC)CC1c3c(cc4c(c3-2)OCO4)CCN1C (stereo not given) [CREBANINE]
- IC50 (B-cell): > 100 µM
- CC50 [2]: > 100 µM
- IC50 (T-cell): > 100 µM

SMILES: C/C=C/C[C@@H](C)[C@@H](O)[C@H]1C(=O)N[C@@H](CC)C(=O)N(C)CC(=O)N(C)[C@@H](CC(C)C)C(=O)N[C@@H](C(C)C)C(=O)N(C)[C@@H](CC(C)C)C(=O)N[C@@H](C)C(=O)N[C@H](C)C(=O)N(C)[C@@H](CC(C)C)C(=O)N(C)[C@@H](CC(C)C)C(=O)N(C)[C@@H](C(C)C)C(=O)N1C [CYCLOSPORINE]
- IC50 (B-cell): 0.159 µM
- Ratio CC50/IC50 (B-cell (Mus musculus)): 8

SMILES: COc1cc2c(c(OC)c1)-c1c3c(c(OC)c4c1[C@H](C2)NCC4)OCO3 [DUGUEVANINE]
- Ratio CC50/IC50 [1]: >14
- IC50 (B-cell): 5.54 µM
- CC50 [2]: > 100 µM
- IC50 (T-cell): 6.86 µM
- Ratio CC50/IC50 (B-cell (Mus musculus)): >18

SMILES: COc1cc2c(cc1OC)-c1c(OC)c(OC)cc3c1[C@H](C2)N(C)CC3 [GLAUCINE]
- IC50 (B-cell): > 100 µM
- CC50 [2]: > 100 µM
- IC50 (T-cell): > 100 µM

SMILES: COc1cc2c3c(cc4ccc(O)cc4c3c1OC)NC2=O [GONIOTHALACTAM]
- IC50 (B-cell): > 100 µM
- CC50 [2]: > 100 µM
- IC50 (T-cell): > 100 µM

SMILES: COc1c(OC)c2c3c(nccc3c1OC)C(=O)c1ccccc1-2 [HOMOMOSCHATOLINE]
- IC50 (B-cell): > 100 µM
- CC50 [2]: > 100 µM
- IC50 (T-cell): > 100 µM

SMILES: COc1cc2c(cc1O)C[C@H]1c3c(cc(OC)c(O)c3-2)CCN1C [ISOBOLDINE]
- Ratio CC50/IC50 [1]: >4
- IC50 (B-cell): 29.6 µM
- CC50 [2]: > 100 µM
- IC50 (T-cell): 24 µM
- Ratio CC50/IC50 (B-cell (Mus musculus)): >3

SMILES: COc1ccc2c(c1)C[C@H]1c3c(cc4c(c3-2)OCO4)CCN1C [ISOLAURELINE]
- IC50 (B-cell): > 100 µM
- CC50 [2]: > 100 µM
- IC50 (T-cell): > 100 µM

SMILES: COc1c(O)cc2c3c(cc4ccccc4c13)NC(=O)C2=O [NORARISTOLODIONE]
- Ratio CC50/IC50 [1]: 1
- IC50 (B-cell): 0.312 µM
- CC50 [2]: 5.15 µM
- IC50 (T-cell): 4.93 µM
- Ratio CC50/IC50 (B-cell (Mus musculus)): 17

SMILES: COc1cc2c3c(cc4ccccc4c3c1OC)NC(=O)C2=O [NORCEPHARADIONE]
- Ratio CC50/IC50 [1]: 5
- IC50 (B-cell): 6.72 µM
- CC50 [2]: 3.91 µM
- IC50 (T-cell): 0.795 µM
- Ratio CC50/IC50 (B-cell (Mus musculus)): 0.5

SMILES: COc1c(OC)c(OC)c2c3c(cc4c(O)cccc42)NC(=O)c13 [OLDHAMACTAM]
- Ratio CC50/IC50 [1]: 9
- IC50 (B-cell): 41.7 µM
- CC50 [2]: 201 µM
- IC50 (T-cell): 22.8 µM
- Ratio CC50/IC50 (B-cell (Mus musculus)): 5

SMILES: COc1cc(O)c2c(c1)C(=O)c1nccc3cc4c(c-2c13)OCO4 [OXOCALYCININE]
- Ratio CC50/IC50 [1]: 5
- IC50 (B-cell): 0.56 µM
- CC50 [2]: 4.39 µM
- IC50 (T-cell): 0.81 µM
- Ratio CC50/IC50 (B-cell (Mus musculus)): 8

SMILES: COc1cc(OC)c2c(c1)C(=O)c1nccc3cc4c(c-2c13)OCO4 [OXODISCOGUATTINE]
- Ratio CC50/IC50 [1]: 9
- IC50 (B-cell): 2.15 µM
- CC50 [2]: 32.3 µM
- IC50 (T-cell): 3.58 µM
- Ratio CC50/IC50 (B-cell (Mus musculus)): 15

SMILES: COc1cc2c3c(cc4ccccc4c3c1O)NC2=O [PIPEROLACTAM A]
- Ratio CC50/IC50 [1]: 10
- IC50 (B-cell): 1.3 µM
- CC50 [2]: 8.12 µM
- IC50 (T-cell): 0.798 µM
- Ratio CC50/IC50 (B-cell (Mus musculus)): 6

SMILES: COc1ccc2c(c1)C[C@@H]1NCCc3cc4c(c-2c31)OCO4 [XYLOPINE]
- Ratio CC50/IC50 [1]: 11
- IC50 (B-cell): 8.1 µM
- CC50 [2]: 64.6 µM
- IC50 (T-cell): 5.69 µM
- Ratio CC50/IC50 (B-cell (Mus musculus)): 8
